In ChEMBL document CHEMBL1123547, “Structure-activity relationship of novel oligopeptide antiviral and antitumor agents related to netropsin and distamycin” (1986) one finds MIC, IC50 and MCC data, which are given here for 14 compounds.

Type in all cases: functional
The subject of assay [1] is Vesicular stomatitis virus. The experiment in a line: Evaluation for antiviral activity against vesion stomatitis virus in primary rabbit kidney cell culture. In short, it runs like this:
(§1)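 Primary rabbit kidney cell cultures infected with virus; the endpoint is the compound concentration that reduces virus-induced cytopathogenicity by 50%.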

Assay [2] relates to Human alphaherpesvirus 1. The assay is described as follows: Evaluation for antiviral activity against herpes simplex virus type 1 (strain KOS) in primary rabbit kidney cell culture. In short, it runs like this:
as §1

For assay [3], the species on record is Homo sapiens. The experiment in a line: Evaluation for its inhibitory effect on proliferation of human lymphoblast namalva cells. To be noted: read-out: ID50 (the source's name).
The test system of assay [4] is L1210. The assay is described as follows: Evaluation for its inhibitory effect on proliferation of murine leukemia L1210 cells. To be noted: Mus musculus, read-out: ID50 (the source's name).
The test system of assay [5] is Vaccinia virus. The experiment in a line: Evaluation for antiviral activity against vaccinia virus in primary rabbit kidney cell culture. To be noted: Orthopoxvirus vaccinia. The gist of the method:
as §1

The species named for assay [6] is Homo sapiens. The assay is described as follows: Evaluation for its inhibitory effect on proliferation of human lymphoblast Raji cells. The note with it: read-out: ID50 (the source's name).
For assay [7], the system named is Human alphaherpesvirus 2. The experiment in a line: Evaluation for antiviral activity against herpes simplex virus type 2 (strain G) in primary rabbit kidney cell culture. The gist of the method:
as §1

For assay [8], the species on record is Oryctolagus cuniculus. The assay is described as follows: Evaluation for antiviral activity in primary rabbit kidney cell culture. To be noted: read-out: Min cytotoxic concentration.
In assay [9] the test system is FM3A. The assay is described as follows: Evaluation for its inhibitory effect on proliferation of murine mammary carcinoma (FM3A) cells. The note with it: Mus musculus, read-out: ID50 (the source's name).

≈ marks a conversion by molar mass, not a printed value. Where only a bound is given, the exact number is not on record here.

With `Cn1cc(NC(=O)c2nc(NC(=O)CNC(=N)N)cn2C)nc1C(=O)NCCC(=N)N.O=S(=O)(O)O`, the MIC in assay [1] is over 400 µg/mL; in assay [2] it was over 400 µg/mL; in assay [5], 300 µg/mL; in [7], over 400 µg/mL. In addition, the IC50 is 261 µg/mL in [3], 238 µg/mL in [4], 316 µg/mL in assay [6] and over 500 µg/mL in assay [9]. Moreover, the MCC in [8] was over 400 µg/mL.

For the compound `Cn1cc(NC(=O)CNC(=N)N)cc1C(=O)Nc1cn(C)c(C(=O)NCCC(=N)N)n1.O=S(=O)(O)O`, the MIC in [1] was at least 200 µg/mL; in [2], at least 200 µg/mL; in [5] it was 40 µg/mL; in assay [7] it was at least 200 µg/mL. Also, the IC50 in assay [3], in assay [4], in [6] and in assay [9] was over 100 µg/mL in each case. In addition, in assay [8], the MCC was found to be 200 µg/mL.

For `Cl.Cn1cc(NC(=O)c2cc(N)cn2C)cc1C(=O)NCCC(=N)N`, the MIC in [1] was at least 400 µg/mL; in [2], 150 µg/mL; in assay [5] it was 20 µg/mL; in assay [7], 150 µg/mL. Moreover, the IC50 was found to be 36 µg/mL in assay [3], 276 µg/mL in assay [4], 43 µg/mL in [6] and 327 µg/mL in assay [9]. The MCC in [8] came to 400 µg/mL.

Consider `Nc1ccnc2c1ncn2[C@@H]1C[C@H](CO)[C@@H](O)[C@H]1O`, for which the figures for the MIC in assay [2], in assay [5] and in assay [7] were 200 µg/mL (≈ 757 µM), 0.3 µg/mL (≈ 1.14 µM) and at least 400 µg/mL, respectively. Further, in assay [8], the MCC is over 400 µg/mL.

For `Cl.Cl.Cn1cc(NC(=O)c2cc(NC(=O)c3cc(NC=O)cn3C)cn2C)cc1C(=O)NCCC(=N)N`, the MIC is at least 200 µg/mL in [1], 70 µg/mL in assay [2], 0.2 µg/mL in [5] and 70 µg/mL in [7]. Further, the IC50 in assay [3] worked out at 22 µg/mL; in assay [4], 27 µg/mL; in [6], 24 µg/mL; in assay [9], 31 µg/mL. In assay [8], the MCC amounted to 200 µg/mL.

`Cn1cc(NC(=O)c2cc(NC(=O)C[N+](C)(C)C)cn2C)cc1C(=O)NCCC(=N)N.[Cl-]`: the MIC in assay [1] was over 400 µg/mL; in [2] it was over 200 µg/mL; in assay [5], 20 µg/mL; in [7] it was over 200 µg/mL. The IC50 in [4] is 543 µg/mL; in assay [6] it was 504 µg/mL; in [9] it was over 1000 µg/mL. In [8], the MCC is at least 400 µg/mL.

Take `CC[N+](CC)(CC)CC(=O)Nc1cc(C(=O)Nc2cc(C(=O)NCCC(=N)N)n(C)c2)n(C)c1.[Cl-]`: the MIC was over 400 µg/mL in [1], 300 µg/mL in assay [2], 300 µg/mL in assay [5] and 300 µg/mL in assay [7]. Besides, the IC50 in assay [3] stood at 180 µg/mL; in assay [4], 222 µg/mL; in assay [6], 252 µg/mL; in [9], 334 µg/mL. Besides, in [8], the MCC was over 400 µg/mL.

Turning to `Cl.Cn1cc(NC(=O)c2nc(NC(=O)c3nc(NC(=O)CNC(=N)N)cn3C)cn2C)nc1C(=O)NCCC(=N)N`, the MIC in [1], in [2], in assay [5] and in assay [7] was at least 100 µg/mL in each case. Besides, the IC50 in [3] was 100 µg/mL; in assay [4] it was 42 µg/mL; in assay [6], 52 µg/mL; in assay [9] it was 46 µg/mL. Besides, the MCC in assay [8] was found to be 100 µg/mL.

With `Cl.Cn1cc(NC(=O)c2nc(NC(=O)CNC(=N)N)cn2C)cc1C(=O)NCCC(=N)N`, the MIC in assay [1] was over 400 µg/mL; in [2], over 400 µg/mL; in [5], 40 µg/mL; in [7] it was over 400 µg/mL. In addition, the IC50 in assay [3], in assay [4], in [6] and in [9] was over 100 µg/mL in each case. Besides, the MCC in [8] is over 400 µg/mL.

For `Nc1ncnc2c1ncn2C[C@H](O)CO` [(S)-DHPA], the MIC in [1] is 20 µg/mL (≈ 95.6 µM); in assay [2], over 400 µg/mL; in assay [5] it was 70 µg/mL (≈ 335 µM); in assay [7] it was over 400 µg/mL. In addition, in assay [8], the MCC is over 400 µg/mL.

In the case of `Cl.Cn1cc(NC(=O)c2cc(NC(=O)c3cc(N)cn3C)cn2C)cc1C(=O)NCCC(=N)N` [DEFORMYLDISTAMYCIN], the MIC in assay [1] was at least 100 µg/mL; in [2], at least 100 µg/mL; in [5], 7 µg/mL; in [7], at least 100 µg/mL. For the same compound, the IC50 in assay [3] amounted to 29 µg/mL; in assay [4], 174 µg/mL; in [6], 32 µg/mL; in assay [9], 454 µg/mL. Also, in assay [8], the MCC was 100 µg/mL.

For the compound `Cl.Cn1cc(NC(=O)c2cc(NC(=O)CNC(=N)N)cn2C)cc1C(=O)NCCC(=N)N` [NETROPSIN CHLORIDE], the MIC in [1] was at least 40 µg/mL; in assay [2], at least 40 µg/mL; in assay [5], 2 µg/mL; in assay [7], at least 40 µg/mL. Besides, the IC50 was determined as 103 µg/mL in assay [3], 245 µg/mL in [4], 139 µg/mL in assay [6] and 321 µg/mL in [9]. The MCC in [8] was found to be 40 µg/mL.

On to `NC(=O)c1ncn([C@@H]2O[C@H](CO)[C@@H](O)[C@H]2O)n1` [RIBAVIRIN], for which the MIC in assay [1] is 200 µg/mL (≈ 819 µM); in assay [2], over 400 µg/mL; in [5] it was 30 µg/mL (≈ 123 µM); in assay [7] it was over 400 µg/mL. In addition, the MCC in assay [8] is over 400 µg/mL.

Consider `Nc1ncnc2c1ccn2[C@@H]1O[C@H](CO)[C@@H](O)[C@H]1O` [TUBERCIDIN], for which the MIC in assay [2] was at least 0.4 µg/mL; in [5], 0.07 µg/mL (≈ 0.263 µM); in assay [7], at least 0.4 µg/mL. Moreover, the MCC in assay [8] worked out at 0.4 µg/mL.
